In ChEMBL document CHEMBL4813946, “Discovery of novel 4-azaaryl-N-phenylpyrimidin-2-amine derivatives as potent and selective FLT3 inhibitors for acute myeloid leukaemia with FLT3 mutations” (Eur J Med Chem, 2021):

Columns and labels:
[1] = biological target: T1, Receptor-type tyrosine-protein kinase FLT3 (Homo sapiens, UniProt P36888); assay: Inhibition of wild type FLT3 (unknown origin) using Glu/Tyr peptide substrate incubated for 120 mins measured after 40 mins incubation under dark by ADP-glo based luminescence assay
T1 sequence (P36888 whole entry): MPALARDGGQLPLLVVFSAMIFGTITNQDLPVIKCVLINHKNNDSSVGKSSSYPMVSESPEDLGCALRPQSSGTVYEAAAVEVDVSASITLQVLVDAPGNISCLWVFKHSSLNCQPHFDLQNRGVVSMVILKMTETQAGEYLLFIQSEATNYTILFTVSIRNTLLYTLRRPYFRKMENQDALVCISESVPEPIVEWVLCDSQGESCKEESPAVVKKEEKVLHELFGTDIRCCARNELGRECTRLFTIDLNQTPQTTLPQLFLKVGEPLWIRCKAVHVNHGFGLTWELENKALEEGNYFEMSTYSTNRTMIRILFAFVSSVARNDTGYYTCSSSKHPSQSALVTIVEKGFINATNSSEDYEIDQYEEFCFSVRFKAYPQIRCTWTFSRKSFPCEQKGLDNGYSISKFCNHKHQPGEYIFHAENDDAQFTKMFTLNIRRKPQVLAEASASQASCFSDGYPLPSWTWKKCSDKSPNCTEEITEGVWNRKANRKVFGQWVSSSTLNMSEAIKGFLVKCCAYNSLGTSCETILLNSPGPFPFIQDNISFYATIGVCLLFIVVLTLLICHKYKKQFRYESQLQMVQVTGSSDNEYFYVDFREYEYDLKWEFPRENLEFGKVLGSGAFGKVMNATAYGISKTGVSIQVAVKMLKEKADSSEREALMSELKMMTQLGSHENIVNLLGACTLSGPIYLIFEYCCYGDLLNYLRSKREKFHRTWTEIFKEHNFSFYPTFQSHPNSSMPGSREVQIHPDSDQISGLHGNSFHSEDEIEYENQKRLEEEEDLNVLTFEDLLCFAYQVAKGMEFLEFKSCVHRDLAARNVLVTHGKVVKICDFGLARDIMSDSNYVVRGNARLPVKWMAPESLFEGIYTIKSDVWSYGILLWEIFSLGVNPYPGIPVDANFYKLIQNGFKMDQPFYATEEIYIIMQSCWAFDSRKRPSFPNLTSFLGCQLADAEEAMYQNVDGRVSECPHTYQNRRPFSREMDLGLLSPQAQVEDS
Procedure, shortened: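 In-house ADP-Glo assay with poly(Glu,Tyr) 4:1 substrate in 40 mM Tris pH 7.5, 20 mM MgCl2, 50 µM DTT, 0.1 mg/mL BSA. Kinase at 20 nM. ADP-Glo reagent 40 min in the dark, detection reagent 30–40 min, then luminescence. Ki was derived from IC50 by Cheng-Prusoff.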

MV4-11 [2] = assay: Antiproliferative activity against human MV4-11 cells incubated for 72 hrs by resazurin assay; format: functional
Procedure, shortened: (§1)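 Cells seeded and pre-incubated 24 h at 37 °C, 5% CO2, then given a five-fold dilution series of compound (from 10 mM DMSO stock) in medium, in triplicate. Resazurin added after 72 h exposure, 4 h in dark at 37 °C. Fluorescence read at 570/585 nm, normalised to DMSO vehicle. GI50 by non-linear regression; mean ± SD of at least two replicates.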

[3] = biological target: Cyclin-dependent kinase 2/cyclin E1 (Homo sapiens, UniProt P24941); assay: Inhibition of CDK2/cyclin E (unknown origin) using histone 1 protein substrate incubated for 120 mins measured after 40 mins incubation under dark by ADP-glo based luminescence assay; format: protein-complex assay
Procedure, shortened: (§2)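 In-house ADP-Glo assay with 2 mM DMSO stocks. Kinases were CDK1/cyclin B at 1 nM, CDK2/cyclin E1 at 10 nM and CDK7/cyclin H/MAT1 at 40 nM. Substrate was histone 1 for CDK1 and CDK2, and a RNA pol II CTD peptide for CDK7. Compound at 8–10 concentrations, 1:3 serial, final DMSO 0.5%. Reactions ran 60–120 min at room temperature, then ADP-Glo reagent 40 min in the dark, then detection reagent 40 min, read by luminescence. Ki was derived from IC50 by Cheng-Prusoff.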

[4] = biological target: Receptor-type tyrosine-protein kinase FLT3 (Homo sapiens, UniProt P36888, ITD); assay: Inhibition of FLT3 ITD mutant (unknown origin) using Glu/Tyr peptide substrate incubated for 80 mins measured after 40 mins incubation under dark by ADP-glo based luminescence assay
CDK7/Cyclin H/MNAT1 = CDK7/Cyclin H/MNAT1 (Homo sapiens, UniProt P50613); assay: Inhibition of CDK7/cyclin H/MAT1 (unknown origin) using HYSPTSPSYSPTSPSYSPTSPSKKKK-O substrate incubated for 120 mins measured after 40 mins incubation under dark by ADP-glo based luminescence assay; format: protein-complex assay; procedure, shortened: as §2
[5] = biological target: Cyclin-dependent kinase 1/cyclin B1 (Homo sapiens, UniProt P06493); assay: Inhibition of CDK1/cyclin B (unknown origin) using histone 1 protein substrate incubated for 120 mins measured after 40 mins incubation under dark by ADP-glo based luminescence assay; format: protein-complex assay; procedure, shortened: as §2
[6] = Inhibition of FLT3 Y591-V592insVDFREYEYD mutant (unknown origin) incubated for 120 mins by ADP-glo based luminescence assay; parameters: species or system Homo sapiens
[7] = biological target: Receptor-type tyrosine-protein kinase FLT3 (Homo sapiens, UniProt P36888, D835Y); assay: Inhibition of FLT3 D835Y mutant (unknown origin) incubated for 120 mins by ADP-glo based luminescence assay
[8] = Inhibition of FLT3 ITD-W51 mutant (unknown origin) incubated for 120 mins by ADP-glo based luminescence assay; parameters: species or system Homo sapiens
MV4-11 [9] = assay: Antiproliferative activity against human MV4-11 cells harboring FLT3-ITD mutant assessed as reduction in cell viability after 72 hrs by resazurin assay; format: functional; procedure, shortened: as §1
K562 = assay: Antiproliferative activity against human K562 cells harboring FLT3 knockout gene assessed as reduction in cell viability after 72 hrs by resazurin assay; format: functional; procedure, shortened: as §1
[10] = Antiproliferative activity against human MOLM-13 cells harboring FLT3-ITD mutant assessed as reduction in cell viability after 72 hrs by resazurin assay; format: functional; details: MOLM-13, 72 h; procedure, shortened: as §1
THP-1 = assay: Antiproliferative activity against human THP-1 cells harboring wild type FLT3 assessed as reduction in cell viability after 72 hrs by resazurin assay; format: functional; procedure, shortened: as §1
[11] = biological target: Receptor-type tyrosine-protein kinase FLT3 (Homo sapiens, UniProt P36888, F594-R595INSR); assay: Inhibition of FLT3 F594_R595insR mutant (unknown origin) incubated for 120 mins by ADP-glo based luminescence assay
Jurkat = assay: Antiproliferative activity against human Jurkat cells harboring FLT3 knockout gene assessed as reduction in cell viability after 72 hrs by resazurin assay; format: functional; procedure, shortened: as §1
U-937 = assay: Antiproliferative activity against human U-937 cells harboring wild type/low FLT3 assessed as reduction in cell viability after 72 hrs by resazurin assay; format: functional; procedure, shortened: as §1
NB-4 = assay: Antiproliferative activity against human NB-4 cells harboring wild type FLT3 assessed as reduction in cell viability after 72 hrs by resazurin assay; format: functional; procedure, shortened: as §1
[12] = biological target: Receptor-type tyrosine-protein kinase FLT3 (Homo sapiens, UniProt P36888, R595-E596INSEY); assay: Inhibition of FLT3 R595_E596insEY mutant (unknown origin) incubated for 120 mins by ADP-glo based luminescence assay
[13] = Inhibition of FLT3 ITD-NPOS mutant (unknown origin) incubated for 120 mins by ADP-glo based luminescence assay; parameters: species or system Homo sapiens

Chain of Cyclin-dependent kinase 1/cyclin B1 (P06493 whole entry): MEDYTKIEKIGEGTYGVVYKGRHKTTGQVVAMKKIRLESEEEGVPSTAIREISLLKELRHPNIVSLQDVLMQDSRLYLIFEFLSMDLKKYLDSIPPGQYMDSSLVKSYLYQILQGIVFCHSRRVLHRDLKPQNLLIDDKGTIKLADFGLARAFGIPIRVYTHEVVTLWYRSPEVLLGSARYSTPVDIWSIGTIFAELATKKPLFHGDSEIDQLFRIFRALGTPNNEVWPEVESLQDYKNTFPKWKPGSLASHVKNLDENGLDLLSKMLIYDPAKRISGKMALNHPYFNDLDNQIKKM
Chain of Cyclin-dependent kinase 1/cyclin B1 (P14635 whole entry, further chain): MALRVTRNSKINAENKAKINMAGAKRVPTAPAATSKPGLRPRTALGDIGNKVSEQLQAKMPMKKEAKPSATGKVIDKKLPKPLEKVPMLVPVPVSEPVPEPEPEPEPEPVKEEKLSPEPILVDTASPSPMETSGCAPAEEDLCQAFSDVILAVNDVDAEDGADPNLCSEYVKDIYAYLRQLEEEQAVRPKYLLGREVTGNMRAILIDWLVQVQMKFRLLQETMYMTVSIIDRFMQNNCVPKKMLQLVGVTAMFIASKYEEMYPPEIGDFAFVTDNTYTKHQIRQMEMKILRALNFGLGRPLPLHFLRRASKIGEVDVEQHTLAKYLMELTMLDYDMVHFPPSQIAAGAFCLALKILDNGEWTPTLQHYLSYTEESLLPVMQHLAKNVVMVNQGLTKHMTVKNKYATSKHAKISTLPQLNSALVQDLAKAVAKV
Chain of CDK7/Cyclin H/MNAT1 (P51946 whole entry): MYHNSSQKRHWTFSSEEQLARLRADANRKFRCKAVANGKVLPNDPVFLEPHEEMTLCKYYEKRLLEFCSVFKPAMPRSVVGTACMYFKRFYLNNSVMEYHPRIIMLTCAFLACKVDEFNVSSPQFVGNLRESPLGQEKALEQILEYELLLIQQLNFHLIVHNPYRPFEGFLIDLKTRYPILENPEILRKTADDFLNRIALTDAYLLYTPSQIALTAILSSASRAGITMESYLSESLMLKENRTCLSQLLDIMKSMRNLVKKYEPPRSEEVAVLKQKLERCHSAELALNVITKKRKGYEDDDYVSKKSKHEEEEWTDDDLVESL
Chain of CDK7/Cyclin H/MNAT1 (P50613 whole entry): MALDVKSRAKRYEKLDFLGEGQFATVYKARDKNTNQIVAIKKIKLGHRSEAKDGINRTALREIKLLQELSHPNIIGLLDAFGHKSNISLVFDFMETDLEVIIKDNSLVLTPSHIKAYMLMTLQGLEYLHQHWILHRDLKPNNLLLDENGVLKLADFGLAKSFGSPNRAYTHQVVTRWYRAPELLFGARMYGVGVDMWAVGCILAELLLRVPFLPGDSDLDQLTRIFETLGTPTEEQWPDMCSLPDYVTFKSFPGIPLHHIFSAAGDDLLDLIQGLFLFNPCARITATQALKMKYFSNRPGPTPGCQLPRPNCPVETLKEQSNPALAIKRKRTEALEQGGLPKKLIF
Chain of CDK7/Cyclin H/MNAT1 (P51948 whole entry, further chain): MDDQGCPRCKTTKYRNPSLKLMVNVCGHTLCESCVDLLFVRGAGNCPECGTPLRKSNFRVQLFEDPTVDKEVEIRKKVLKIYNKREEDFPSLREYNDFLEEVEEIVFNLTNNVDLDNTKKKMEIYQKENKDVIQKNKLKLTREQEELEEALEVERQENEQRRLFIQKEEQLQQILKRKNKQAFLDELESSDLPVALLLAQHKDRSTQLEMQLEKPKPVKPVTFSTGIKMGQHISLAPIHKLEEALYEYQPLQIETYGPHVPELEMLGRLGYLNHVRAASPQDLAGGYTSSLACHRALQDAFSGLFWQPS

Compound	Ki [1]	GI50 (MV4-11 [2])	Ki [3]	Ki [4]	Ki (CDK7/Cyclin H/MNAT1)	Ki [5]	also measured
CC(=O)N1CCN(c2ccc(Nc3nccc(-c4c[nH]c5cccnc45)n3)cc2)CC1	32 nM	420 nM	> 5000 nM	4 nM	> 5000 nM	> 5000 nM	–
CC(=O)N1CCN(c2ccc(Nc3nccc(-c4c[nH]c5ccccc45)n3)cc2)CC1	22 nM	33 nM	> 5000 nM	11 nM	> 5000 nM	> 5000 nM	–
CC(=O)N1CCN(c2ccc(Nc3ncc(C#N)c(-c4c(C)[nH]c5ccccc45)n3)cc2)CC1	119 nM	390 nM	2170 nM	2 nM	536 nM	> 5000 nM	–
CC(=O)N1CCN(c2ccc(Nc3ncc(C#N)c(-c4cn(C)c5ccccc45)n3)cc2)CC1	37 nM	30 nM	1120 nM	7 nM	1620 nM	1580 nM	–
CCc1nc(C(N)=O)c(Nc2ccc(N3CCC(N4CCN(C)CC4)CC3)c(OC)c2)nc1NC1CCOCC1 [GILTERITINIB]	–	2 nM	1480 nM	–	> 5000 nM	> 5000 nM	–
CC(=O)N1CCN(c2ccc(Nc3nccc(-c4c[nH]c5ncccc45)n3)cc2)CC1	0.8 nM	< 1 nM	49 nM	0.1 nM	> 5000 nM	91 nM	–
CC(=O)N1CCCN(c2cccc(Nc3nccc(-c4n[nH]c5ccccc45)n3)c2)CC1	1 nM	18 nM	> 5000 nM	0.6 nM	> 5000 nM	727 nM	–
CC(=O)N1CCCN(c2cccc(Nc3nccc(-c4c[nH]c5cccnc45)n3)c2)CC1	150 nM	688 nM	> 5000 nM	107 nM	> 5000 nM	> 5000 nM	–
CC(=O)N1CCN(c2ccc(Nc3nccc(-c4n[nH]c5ccccc45)n3)cc2)CC1	> 5000 nM	346 nM	> 5000 nM	207 nM	> 5000 nM	> 5000 nM	–
CC(=O)N1CCN(c2ccc(Nc3ncc(C#N)c(-c4n[nH]c5ccccc45)n3)cc2)CC1	21 nM	17 nM	> 5000 nM	0.2 nM	> 5000 nM	1650 nM	Ki [6]: < 0.3 nM; Ki [7]: < 0.3 nM; Ki [8]: < 0.3 nM; GI50 (MV4-11 [9]): 17 nM; GI50 (K562): 185 nM; GI50 [10]: 0.4 nM; GI50 (THP-1): 3040 nM; Ki [11]: < 0.3 nM; GI50 (Jurkat): > 10000 nM; GI50 (U-937): > 10000 nM; GI50 (NB-4): 126 nM; Ki [12]: < 0.3 nM; Ki [13]: < 0.3 nM
CN1CCN(c2cccc(Nc3nccc(-c4c[nH]c5cccnc45)n3)c2)CC1	217 nM	405 nM	> 5000 nM	20 nM	> 5000 nM	> 5000 nM	–

Now from value to compound, other results behind:

Ki [1]	GI50 (MV4-11 [2])	Ki [3]	Ki [4]	Ki (CDK7/Cyclin H/MNAT1)	Ki [5]	Compound	also measured
883 nM	181 nM	> 5000 nM	274 nM	> 5000 nM	> 5000 nM	CC(=O)N1CCN(c2ccc(Nc3nccc(-c4nn(C)c5ccccc45)n3)cc2)CC1	–
> 5000 nM	1560 nM	> 5000 nM	128 nM	> 5000 nM	> 5000 nM	CC(=O)N1CCN(c2ccc(Nc3nccc(-c4cn(S(=O)(=O)c5ccc(C)cc5)c5ccccc45)n3)cc2)CC1	–
1 nM	24 nM	> 5000 nM	0.7 nM	> 5000 nM	1760 nM	CC(=O)N1CCCN(c2cccc(Nc3nccc(-c4cnc5n(C)cccc4-5)n3)c2)CC1	–
4 nM	4 nM	> 5000 nM	0.4 nM	426 nM	4050 nM	CC(=O)N1CCN(c2ccc(Nc3ncc(C#N)c(-c4c[nH]c5ccccc45)n3)cc2)CC1	–
0.4 nM	20 nM	31 nM	0.1 nM	29 nM	51 nM	CC(=O)N1CCCN(c2cccc(Nc3nccc(-c4c[nH]c5ncccc45)n3)c2)CC1	–
4 nM	5 nM	84 nM	2 nM	142 nM	531 nM	CN1CCN(c2cccc(Nc3nccc(-c4c[nH]c5ncccc45)n3)c2)CC1	–
149 nM	252 nM	> 5000 nM	133 nM	> 5000 nM	> 5000 nM	CC(=O)N1CCN(c2ccc(Nc3nccc(-c4cn(C)c5ccccc45)n3)cc2)CC1	–
40 nM	24 nM	970 nM	13 nM	> 5000 nM	> 5000 nM	CN1CCN(c2cccc(Nc3nccc(-c4cn(C)c5ncccc45)n3)c2)CC1	–
